{
  "source": "ChEMBL document CHEMBL3271979",
  "about": "“Inhibition of solid tumors by nitrosoureas. 1. Lewis lung carcinoma” (1977)",
  "key": {"[1]": {"assay": "Antitumor activity against mouse advanced Lewis lung carcinoma allografted in ip dosed BDF1 mouse assessed as increase in host lifespan administered as single dose on day 6 or 7 post-tumor implantation", "type": "functional", "in_short": "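Advanced Lewis lung model: about 40 mg fragments implanted sc by trocar into BDF1 mice, and mice with tumors of about 400 mg (day 6-7) selected. Tumor weight from calipers, w = ab²/2. Agent given as one ip dose in distilled water or physiological saline. Nontumor-bearing mice received matching doses as toxicity controls.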"}, "Mus musculus [2]": {"test_system": "Mus musculus", "assay": "(§1) Antitumor activity against mouse early Lewis lung carcinoma allografted in ip dosed BDF1 mouse assessed as disease cure administered as single dose on 1 or 2 days post-tumor implantation measured for 80 days post-drug treatment", "type": "functional", "in_short": "(§2)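 BDF1 mice implanted sc by trocar with ~40 mg Lewis lung fragments from sterile donor tumors. A single ip dose was given on day 1 or 2 after implant, in water or saline vehicle. Cures were scored in animals observed for at least 80 days after treatment. Drug-toxicity controls were matched non-tumor-bearing mice monitored for body weight and deaths.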"}, "Mus musculus [3]": {"test_system": "Mus musculus", "assay": "Antitumor activity against mouse advanced Lewis lung carcinoma allografted in ip dosed BDF1 mouse assessed as complete regression of established tumor administered as single dose on day 6 or 7 post-tumor implantation", "type": "functional, organism-based", "in_short": "(§3)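 BDF1 mice (C57Blk/6 × DBA/2) implanted sc by trocar with Lewis lung tumor fragments of about 40 mg, taken only from bacteriologically sterile donor tumors. Mice bearing tumors of about 400 mg (day 6-7) were selected. Each received a single ip dose on day 7, at or below the LD10 in normal mice. Groups were of 10 mice. Tumor weight was taken from calipers as w = ab²/2, measured at least twice weekly. Matched non-tumor mice served as toxicity controls.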"}, "Mus musculus [4]": {"test_system": "Mus musculus", "assay": "Antitumor activity against mouse advanced Lewis lung carcinoma allografted in ip dosed BDF1 mouse assessed as disease cure administered as single dose on day 6 or 7 post-tumor implantation", "type": "functional, organism-based", "in_short": "as §3"}, "[5]": {"assay": "Antitumor activity against mouse advanced Lewis lung carcinoma allografted in BDF1 mouse assessed as increase in host life span at 13 mg/kg, ip administered as single dose on 7th day post-tumor implantation", "type": "functional", "conditions": "route intraperitoneal", "in_short": "(§4)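 BDF1 mice (C57Blk/6 × DBA/2) implanted sc by trocar with about 40 mg Lewis lung tumor fragments from bacteriologically sterile donors. Advanced-disease groups held tumors of about 400 mg by day 6-7, sized by caliper (w = ab²/2). Single ip injection on day 7, in water or saline vehicle, at or below the LD10 in normal mice. Tumors measured at least twice weekly.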"}, "Mus musculus [6]": {"test_system": "Mus musculus", "assay": "Antitumor activity against mouse advanced Lewis lung carcinoma allografted in BDF1 mouse assessed as disease cure at 13 mg/kg, ip administered as single dose on 7th day post-tumor implantation measured for 80 days post-drug treatment", "type": "functional, organism-based", "parameters": "dose 13 mg/kg", "in_short": "as §4"}, "Mus musculus [7]": {"test_system": "Mus musculus", "assay": "Antitumor activity against mouse advanced Lewis lung carcinoma allografted in BDF1 mouse assessed as complete regression of established tumor at 13 mg/kg, ip administered as single dose on 7th day post-tumor implantation", "type": "functional, organism-based", "parameters": "dose 13 mg/kg", "in_short": "as §4"}, "[8]": {"assay": "Ratio of ED50 for antitumor activity against mouse L1210 cells allografted in ip dosed mouse to LD10 for mouse"}, "Mus musculus [9]": {"test_system": "Mus musculus", "assay": "Antitumor activity against mouse early Lewis lung carcinoma allografted in ip dosed BDF1 mouse administered as single dose on 1 or 2 days post-tumor implantation measured for 80 days post-drug treatment", "type": "functional, organism-based", "in_short": "as §2"}, "[10]": {"assay": "Antitumor activity against mouse advanced Lewis lung carcinoma allografted in BDF1 mouse assessed as increase in host life span at 36 mg/kg, ip administered as single dose on 7th day post-tumor implantation", "type": "functional", "conditions": "route intraperitoneal", "in_short": "as §4"}, "[11]": {"assay": "Antitumor activity against mouse advanced Lewis lung carcinoma allografted in BDF1 mouse assessed as increase in host life span at 54 mg/kg, ip administered as single dose on 7th day post-tumor implantation", "type": "functional", "conditions": "route intraperitoneal", "in_short": "as §4"}, "Mus musculus [12]": {"test_system": "Mus musculus", "assay": "Antitumor activity against mouse advanced Lewis lung carcinoma allografted in BDF1 mouse assessed as disease cure at 36 mg/kg, ip administered as single dose on 7th day post-tumor implantation measured for 80 days post-drug treatment", "type": "functional, organism-based", "parameters": "dose 36 mg/kg", "in_short": "as §3"}, "Mus musculus [13]": {"test_system": "Mus musculus", "assay": "Antitumor activity against mouse advanced Lewis lung carcinoma allografted in BDF1 mouse assessed as disease cure at 54 mg/kg, ip administered as single dose on 7th day post-tumor implantation measured for 80 days post-drug treatment", "type": "functional, organism-based", "parameters": "dose 54 mg/kg", "in_short": "as §3"}, "[14]": {"assay": "as §1", "type": "functional", "in_short": "as §2"}, "Mus musculus [15]": {"test_system": "Mus musculus", "assay": "Antitumor activity against mouse advanced Lewis lung carcinoma allografted in BDF1 mouse assessed as complete regression of established tumor at 40 mg/kg, ip administered as single dose on 7th day post-tumor implantation", "type": "functional, organism-based", "parameters": "dose 40 mg/kg", "in_short": "as §3"}, "Mus musculus [16]": {"test_system": "Mus musculus", "assay": "Antitumor activity against mouse advanced Lewis lung carcinoma allografted in BDF1 mouse assessed as complete regression of established tumor at 60 mg/kg, ip administered as single dose on 7th day post-tumor implantation", "type": "functional, organism-based", "parameters": "dose 60 mg/kg", "in_short": "as §3"}, "Mus musculus [17]": {"test_system": "Mus musculus", "assay": "Antitumor activity against mouse advanced Lewis lung carcinoma allografted in BDF1 mouse assessed as disease cure at 60 mg/kg, ip administered as single dose on 7th day post-tumor implantation measured for 80 days post-drug treatment", "type": "functional, organism-based", "parameters": "dose 60 mg/kg", "in_short": "as §3"}, "[18]": {"assay": "Antitumor activity against mouse early Lewis lung carcinoma allografted in BDF1 mouse assessed as time delay in tumor growth at 60 mg/kg, ip administered as single dose on 1 or 2 days post-tumor implantation", "type": "functional", "conditions": "route intraperitoneal", "in_short": "(§5)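 BDF1 mice (C57Blk/6 × DBA/2) implanted sc by trocar with ~40 mg Lewis lung tumor fragments from bacteriologically sterile donors. A single ip dose was given on day 1 or 2, as a solution or suspension in water or saline with suspending agent, at ≤0.5 ml. Tumors were measured by caliper at least twice weekly, with weight = ab²/2. Delay was taken as the days for the tumor to reach 1 g.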"}, "[19]": {"assay": "Antitumor activity against mouse advanced Lewis lung carcinoma allografted in BDF1 mouse assessed as increase in host life span at 60 mg/kg, ip administered as single dose on 7th day post-tumor implantation", "type": "functional", "conditions": "route intraperitoneal", "in_short": "as §4"}, "[20]": {"assay": "Antitumor activity against mouse early Lewis lung carcinoma allografted in BDF1 mouse assessed as increase in host life span at 60 mg/kg, ip administered as single dose on 1 or 2 days post-tumor implantation", "type": "functional", "conditions": "route intraperitoneal", "in_short": "(§6)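 BDF1 mice (C57Blk/6 × DBA/2) implanted sc by trocar with ~40 mg Lewis lung tumor fragments from bacteriologically sterile donor tumors. Single ip dose on day 1 or 2, as a solution or suspension in water (CMC or gum acacia) or saline (HPC or Tween 80). Read-out is […]. Same-dose toxicity controls were run in nontumor-bearing mice.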"}, "[21]": {"assay": "Antitumor activity against mouse early Lewis lung carcinoma allografted in BDF1 mouse assessed as time delay in tumor growth at 40 mg/kg, ip administered as single dose on 1 or 2 days post-tumor implantation", "type": "functional", "conditions": "route intraperitoneal", "in_short": "as §5"}, "Mus musculus [22]": {"test_system": "Mus musculus", "assay": "Antitumor activity against mouse advanced Lewis lung carcinoma allografted in BDF1 mouse assessed as disease cure at 40 mg/kg, ip administered as single dose on 7th day post-tumor implantation measured for 80 days post-drug treatment", "type": "functional, organism-based", "parameters": "dose 40 mg/kg", "in_short": "as §4"}, "[23]": {"assay": "Antitumor activity against mouse early Lewis lung carcinoma allografted in BDF1 mouse assessed as increase in host life span at 40 mg/kg, ip administered as single dose on 1 or 2 days post-tumor implantation", "type": "functional", "conditions": "route intraperitoneal", "in_short": "as §6"}, "[24]": {"assay": "Antitumor activity against mouse advanced Lewis lung carcinoma allografted in BDF1 mouse assessed as increase in host life span at 40 mg/kg, ip administered as single dose on 7th day post-tumor implantation", "type": "functional", "conditions": "route intraperitoneal", "in_short": "as §4"}},
  "note": "Active and inactive are the calls of the source. No cut-off for these calls is given here.",
  "data": [
    {"smiles": "O=NN(CCCl)C(=O)N[C@H]1C(O)O[C@H](CO)[C@@H](O)[C@@H]1O", "note": "(stereo not given in full) [CHLOROZOTOCIN]", "values": [
      {"measurement": "ILS", "setting": "[1]", "value": ">25", "unit": "%"},
      {"measurement": "Activity", "setting": "Mus musculus [2]", "value": "inactive"},
      {"measurement": "inhibition", "setting": "Mus musculus [3]", "value": "inactive"},
      {"measurement": "Activity", "setting": "Mus musculus [4]", "value": "inactive"},
      {"measurement": "ILS at 13 mg/kg", "setting": "[5]", "value": 25, "unit": "%"},
      {"measurement": "Activity", "setting": "Mus musculus [6]", "value": "inactive"},
      {"measurement": "inhibition", "setting": "Mus musculus [7]", "value": "inactive"},
      {"measurement": "Ratio", "setting": "[8]", "value": 0.4},
      {"measurement": "Activity", "setting": "Mus musculus [9]", "value": "inactive"}
    ]},
    {"smiles": "COC(=O)[C@H]1CC[C@@H](NC(=O)N(CCCl)N=O)CC1", "values": [
      {"measurement": "inhibition", "setting": "Mus musculus [3]", "value": "Active"},
      {"measurement": "Activity", "setting": "Mus musculus [4]", "value": "inactive"},
      {"measurement": "ILS at 36 mg/kg", "setting": "[10]", "value": 120, "unit": "%"},
      {"measurement": "ILS at 54 mg/kg", "setting": "[11]", "value": 100, "unit": "%"},
      {"measurement": "Activity", "setting": "Mus musculus [12]", "value": "inactive"},
      {"measurement": "Activity", "setting": "Mus musculus [13]", "value": "inactive"}
    ]},
    {"smiles": "O=NN(CCCl)C(=O)N[C@H]1CC[C@H](CCl)CC1", "values": [
      {"measurement": "ILS", "setting": "[1]", "value": ">25", "unit": "%"},
      {"measurement": "Activity", "setting": "[14]", "value": 10, "unit": "%"},
      {"measurement": "inhibition", "setting": "Mus musculus [15]", "value": "inactive"},
      {"measurement": "inhibition", "setting": "Mus musculus [3]", "value": "inactive"},
      {"measurement": "Activity", "setting": "Mus musculus [4]", "value": "inactive"},
      {"measurement": "inhibition", "setting": "Mus musculus [16]", "value": "inactive"},
      {"measurement": "Activity", "setting": "Mus musculus [17]", "value": "inactive"},
      {"measurement": "Ratio", "setting": "[8]", "value": 0.6},
      {"measurement": "Time", "setting": "[18]", "value": 4.3, "unit": "days"},
      {"measurement": "ILS at 60 mg/kg", "setting": "[19]", "value": 109, "unit": "%"},
      {"measurement": "ILS at 60 mg/kg", "setting": "[20]", "value": 87, "unit": "%"},
      {"measurement": "Time", "setting": "[21]", "value": 5.2, "unit": "days"},
      {"measurement": "Activity", "setting": "Mus musculus [22]", "value": "inactive"},
      {"measurement": "ILS at 40 mg/kg", "setting": "[23]", "value": 74, "unit": "%"},
      {"measurement": "ILS at 40 mg/kg", "setting": "[24]", "value": 51, "unit": "%"}
    ]}
  ]
}
